Three compounds from ChEMBL document CHEMBL1629676, “Inhibitory and bactericidal activities of daptomycin, vancomycin, and teicoplanin against methicillin-resistant Staphylococcus aureus isolates collected from 1985 to 2007” (2009) can be followed below.

Test [1] has as its system Staphylococcus aureus. The test can be described thus: Antimicrobial activity against methicillin-resistant Staphylococcus aureus assessed as >=3log10 CFU/ml reduction in bacterial growth after 24 to 48 hrs by CLSI method. It counts as functional. Summed up: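 MBC per CLSI: entire 0.1 ml from the MIC well and from wells 4 dilutions above the MIC spread on blood agar, dried 20 min, then spread evenly; incubated 35 to 37°C for 24 to 48 h. MBC taken as the lowest dilution giving ≥99.9% (≥3-log10 CFU/ml) reduction versus the growth control count.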

The subject of test [2] is Staphylococcus aureus. Nature of the test: Antimicrobial activity against methicillin-resistant Staphylococcus aureus by broth dilution assay. Format: functional. (In general: Dilution methods test growth across graded concentrations, often in twofold steps.)

In brackets after ≈: the same amount, converted by molar mass.

The MIC50 is an inhibitory concentration at the 50% level, which refers to growth in some studies and to a panel of isolates in others. Higher therefore signals lower susceptibility. As a reminder, the MIC90 is the lowest concentration that inhibits either 90% of growth or 90% of the strains tested, depending on the study. Read a low MIC90 as higher susceptibility. In the case of `CC(=O)N[C@@H]1[C@H](Oc2c3cc4cc2Oc2ccc(cc2Cl)[C@@H](O[C@@H]2O[C@@H](CO)[C@@H](O)[C@H](O)[C@@H]2NC(C)=O)[C@@H]2NC(=O)[C@H](NC(=O)[C@@H]4NC(=O)[C@H]4NC(=O)[C@@H](Cc5ccc(c(Cl)c5)O3)NC(=O)[C@H](N)c3ccc(O)c(c3)Oc3cc(O)cc4c3)c3ccc(O)c(c3)-c3c(O[C@H]4O[C@H](CO)[C@@H](O)[C@@H](O)[C@@H]4O)cc(O)cc3[C@@H](C(=O)O)NC2=O)O[C@@H](CO)[C@@H](O)[C@@H]1O`, in test [1], the MBC50 stood at 2 µg/mL (≈ 1.13 µM) and the MBC90 turned out to be 32 µg/mL (≈ 18.1 µM). Further, in test [2], the MIC50 stood at 1 µg/mL (≈ 0.566 µM) and the MIC90 was 1 µg/mL (≈ 0.566 µM).
Consider `CCCCCCCCCC(=O)N[C@@H](Cc1c[nH]c2ccccc12)C(=O)N[C@H](CC(N)=O)C(=O)N[C@@H](CC(=O)O)C(=O)N[C@@H]1C(=O)NCC(=O)N[C@@H](CCCN)C(=O)N[C@@H](CC(=O)O)C(=O)N[C@H](C)C(=O)N[C@@H](CC(=O)O)C(=O)NCC(=O)N[C@H](CO)C(=O)N[C@@H]([C@H](C)CC(=O)O)C(=O)N[C@@H](CC(=O)c2ccccc2N)C(=O)O[C@@H]1C`, for which, in test [1], the MBC50 came to 0.5 µg/mL (≈ 0.309 µM) and the MBC90 was found to be 1 µg/mL (≈ 0.617 µM). In test [2], the MIC50 is 0.5 µg/mL (≈ 0.309 µM) and the MIC90 was 0.5 µg/mL (≈ 0.309 µM).
Turning to `CN[C@H](CC(C)C)C(=O)N[C@H]1C(=O)N[C@@H](CC(N)=O)C(=O)N[C@H]2C(=O)N[C@H]3C(=O)N[C@H](C(=O)N[C@H](C(=O)O)c4cc(O)cc(O)c4-c4cc3ccc4O)[C@H](O)c3ccc(c(Cl)c3)Oc3cc2cc(c3O[C@@H]2O[C@H](CO)[C@@H](O)[C@H](O)[C@H]2O[C@H]2C[C@](C)(N)[C@H](O)[C@H](C)O2)Oc2ccc(cc2Cl)[C@H]1O` [VANCOMYCIN], in test [1], the MBC50 stood at 1 µg/mL (≈ 0.69 µM) and the MBC90 worked out at 1 µg/mL (≈ 0.69 µM). For the same compound, in test [2], the MIC50 worked out at 1 µg/mL (≈ 0.69 µM) and the MIC90 stood at 1 µg/mL (≈ 0.69 µM).
